Source: PubChem BioAssay
Calls of active or inactive are those of the source.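 How the source made its calls, unless noted: active means fluorescence slope higher than the sample average by over 3 SD (cut at about -0.22 in these data, passing the limit was not always enough); inactive means the rest.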

Assays:
[1] = inhibitors of TNFa-induced NFkB p65 translocation, primary screen, imaging, HUVEC, MLSMR starter and 10KST1 sets (AID 438;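 active means inhibition above 20% together with a positive visual image hit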;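 further: compound added about 3h40 before a 20 min TNFalpha stimulation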;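 on inhibition: signal is the nuclear over cytoplasmic p65 intensity ratio per well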); conditions: HUVEC TNFa-induced p65 nuclear translocation; cell count: measured here: nuclei count (cytotoxicity indicator), at 2.08 µM; inhibition: at 2 µM, stronger effect = higher value, 0% TNFa-plus-vehicle, 100% no-TNFa wells
[2] = inhibitors of E-selectin induction by TNFa, primary screen, imaging, HUVEC, immunofluorescence, MLSMR starter and 10KST1 sets (AID 487;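 active means visually confirmed hit in the image check and inhibition above 20%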;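 on inhibition: signal is fraction of cell area covered by stained E-selectin grains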;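 on nuclei count: 100% = median nuclei count of all wells on the same plate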); conditions: HUVEC TNFalpha-induced E-selectin immunofluorescence imaging, at 2 µM; inhibition: stronger effect = higher value; nuclei count: measured here: cell number, toxicity
[3] = DUSP6 inhibitors restoring Erk phosphorylation by chemical complementation, primary imaging in DUSP6-transfected HeLa (AID 609;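 active means compounds giving at least 50% inhibition in the cell-based MKP-3 phosphatase rescue imaging test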;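 on inhibition: phospho-Erk level distribution per well compared with pooled transfected vehicle control wells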); conditions: HeLa MKP-3 transfected, phospho-Erk imaging KS statistic, at 10 µM, cells stimulated with TPA for 15 min
[4] = target: Dual specificity protein phosphatase 6 (Homo sapiens) (UniProt Q16828); test: as above; conditions: HeLa MKP-3 transfected, phospho-Erk imaging KS statistic; at 10 µM; stronger effect = higher value; cells stimulated with TPA for 15 min
[5] = target: Voltage-gated potassium channel subunit beta-2 (Rattus norvegicus) (UniProt P62483); test: KvBeta enzyme negative modulators, primary screen, biochemical, NADPH fluorescence (AID 622); conditions: recombinant KvBeta, 4-cyanobenzaldehyde reduction, at 10 µM, stronger effect = higher value;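 further: slope of raw intensity against log time taken from 70 to 1610 s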
[6] = target: Voltage-gated potassium channel subunit beta-2 (Rattus norvegicus) (UniProt P62483); test: KvBeta positive modulators, primary screen, biochemical, NADPH fluorescence (AID 623;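 active means NADPH fluorescence slope more negative than the mean of all samples by about 3 SD, 99.7% confidence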;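 further: fluorescence intensity change per second fitted from 20 to 320 s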); conditions: Recombinant KvBeta, NADPH fluorescence decrease slope, 10 min; at 10 µM; stronger effect = lower value
[7] = target: Alpha-2C adrenergic receptor (Homo sapiens) (UniProt P18825); test: modulators of alpha2C/GIRK thallium flux, primary screen, cell-based, HEK293 alpha2C/GIRK1/2 (AID 624;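 active means fluorescence slope after compound addition differing from the mean of all screened samples at 99.7% confidence, in either direction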;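 further: slope of fluorescence ratio to pre-addition baseline per second over 15 to 24 s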); conditions: thallium flux BTC fluorescence, at 10 µM, actives lie on both sides
[8] = inhibitors of larval lipid processing in zebrafish, primary screen, whole organism, PED6 fluorescence, gall bladder and intestine (AID 686;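 active means a full or partial loss of lipid-probe fluorescence in the fish gall bladder, intestine or both, judged by eye; inactive means no fluorescence loss, or compound toxic to the fish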;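 further: larvae 5 to 7 days old with five fish per well; signal comes from phospholipase A2 cleavage of quenched PED6 carried via bile; overnight exposure to compound and PED6 before scoring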); conditions: Zebrafish larvae PED6 lipid processing, fluorescence scoring; screened at 20 µM (by protocol)
Outline: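 system = live zebrafish larvae aged 5-7 days, whole organism | probe or stimulus = ingested quenched lipid PED6 at 100 nM | doses = 20 µM single dose | timing = overnight exposure | detection = fluorescence microscopy with visual scoring of gall bladder and intestine | read-out = visual per-well fluorescence inhibition score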

[9] = inhibitors of Chlamydomonas gravitaxis, primary screen, whole organism, Chlamydomonas reinhardtii, WT vs cilia-less mutant, absorbance, 96-well (AID 463189;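 active means inhibition at or above 50% relative to wild type and mutant plate controls; inactive means inhibition below 50%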;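 further: 0% = wild type cc124 cells in DMSO and 100% = ciliumless bld1 mutant cells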); conditions: OD600 absorbance, 2 days, at 10 µM, stronger effect = higher value
[10] = measured here: cell density z-score
[11] = measured here: nuclear c-Myc green intensity z-score
[12] = measured here: nuclear pErk red intensity z-score, stronger effect = higher value

Alpha-2C adrenergic receptor (Homo sapiens), sequence (P18825 whole entry, looked up): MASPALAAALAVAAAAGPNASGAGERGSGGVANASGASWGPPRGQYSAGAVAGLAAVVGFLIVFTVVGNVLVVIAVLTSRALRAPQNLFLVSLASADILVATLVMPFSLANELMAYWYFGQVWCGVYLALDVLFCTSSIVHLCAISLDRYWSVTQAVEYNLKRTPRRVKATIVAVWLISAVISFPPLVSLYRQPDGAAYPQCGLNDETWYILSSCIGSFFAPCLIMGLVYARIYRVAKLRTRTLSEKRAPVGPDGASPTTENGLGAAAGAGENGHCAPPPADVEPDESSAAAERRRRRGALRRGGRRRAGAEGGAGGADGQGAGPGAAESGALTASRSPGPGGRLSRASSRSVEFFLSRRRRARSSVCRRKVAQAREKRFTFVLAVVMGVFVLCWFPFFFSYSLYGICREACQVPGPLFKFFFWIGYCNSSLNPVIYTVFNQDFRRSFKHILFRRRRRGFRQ
Voltage-gated potassium channel subunit beta-2 (Rattus norvegicus), sequence (P62483 whole entry, looked up): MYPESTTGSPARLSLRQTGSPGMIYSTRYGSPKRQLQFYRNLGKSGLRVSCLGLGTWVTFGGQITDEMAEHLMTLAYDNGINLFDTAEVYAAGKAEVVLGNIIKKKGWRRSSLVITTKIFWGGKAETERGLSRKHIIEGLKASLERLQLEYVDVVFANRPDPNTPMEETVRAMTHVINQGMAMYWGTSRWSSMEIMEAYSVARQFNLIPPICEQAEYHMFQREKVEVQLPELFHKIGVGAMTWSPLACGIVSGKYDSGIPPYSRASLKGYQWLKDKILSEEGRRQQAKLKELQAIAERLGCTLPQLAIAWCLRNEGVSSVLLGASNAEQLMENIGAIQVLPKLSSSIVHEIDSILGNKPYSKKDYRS
Dual specificity protein phosphatase 6 (Homo sapiens), sequence (Q16828 whole entry, looked up): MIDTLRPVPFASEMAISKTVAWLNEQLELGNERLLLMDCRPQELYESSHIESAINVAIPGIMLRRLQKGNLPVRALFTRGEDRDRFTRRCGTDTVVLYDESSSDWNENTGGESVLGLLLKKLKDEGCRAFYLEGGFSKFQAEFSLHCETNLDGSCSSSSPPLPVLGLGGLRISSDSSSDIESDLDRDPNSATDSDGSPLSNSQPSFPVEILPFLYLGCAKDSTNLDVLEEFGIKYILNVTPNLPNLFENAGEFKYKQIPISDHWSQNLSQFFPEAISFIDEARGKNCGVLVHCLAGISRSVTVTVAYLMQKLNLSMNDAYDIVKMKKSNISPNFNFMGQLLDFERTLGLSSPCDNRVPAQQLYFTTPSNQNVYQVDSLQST

SMILES	cell count [1]	inhibition [1]	inhibition [2]	nuclei count [2] [%]	z-score [3, 10]	z-score [3, 11]	z-score [3, 12]	inhibition [4]	fluorescence slope [5]	NADPH fluorescence slope [6]	slope [7]	outcome [8]	inhibition [9]
CCC1SC(N)=NC1=O (stereo unspecified)	522	-23.4% (inactive)	-58.7% (inactive)	182	-1.82	1.35	1.78	-15% (inactive)	-0.405 (inactive)	-7.4e-05 (inactive)	0.00536 (inactive)	inactive	13.5% (inactive)
CC/C(=N\O)c1ccc(OC)c(OC)c1	328	-13.3% (inactive)	-106% (inactive)	159	-0.778	-1.02	1.01	1.75% (inactive)	-0.423 (inactive)	-0.000183 (inactive)	0.00545 (inactive)	inactive	13.3% (inactive)
COc1cccc(-c2nc(N3CCC(C)CC3)c3ccccc3n2)c1O	573	-3.3% (inactive)	48.3% (inactive)	120	0.534	-0.819	1.15	-12.3% (inactive)	-0.409 (inactive)	-3.4e-05 (inactive)	0.00378 (inactive)	inactive	9.22% (inactive)
COc1cc(-c2nn3c(-c4ccco4)nnc3s2)cc(OC)c1OC	483	-2.2% (inactive)	-67.5% (inactive)	99.3	-0.638	-0.467	0.841	-2.47% (inactive)	-0.471 (inactive)	3.2e-05 (inactive)	0.0061 (inactive)	inactive	4.86% (inactive)
O=S(CCc1ccncc1)Cc1ccccc1 (stereo unspecified)	337	-23.4% (inactive)	-114% (inactive)	140	-0.83	1.38	2.01	-14% (inactive)	-0.427 (inactive)	-0.000147 (inactive)	0.00701 (inactive)	inactive	-11.4% (inactive)
CCCCCCOC(=O)CCn1[nH]c(=O)c2ccccc2c1=O	547	-12.2% (inactive)	-119% (inactive)	136	0.183	-0.855	0.203	7.93% (inactive)	-0.492 (inactive)	-6.3e-05 (inactive)	0.0065 (inactive)	inactive	27.6% (inactive)
CC1(C)Cc2c(oc3ncn4ncnc4c23)CO1	587	-8.9% (inactive)	-143% (inactive)	102	-0.312	-1.57	0.382	13.2% (inactive)	-0.569 (inactive)	-8.8e-05 (inactive)	0.00443 (inactive)	inactive	18.4% (inactive)
CCOC(=O)c1ccc(NC(=O)CCC(CC)C(=O)O)cc1 (stereo unspecified)	402	-23.7% (inactive)	-228% (inactive)	167	1.04	-1.56	-0.382	27.7% (inactive)	-0.349 (inactive)	-9.3e-06 (inactive)	0.00545 (inactive)	inactive	-1.41% (inactive)
Clc1ccc2[nH]c3c(NCCCN4CCOCC4)ncnc3c2c1	471	-7.1% (inactive)	-31.4% (inactive)	102	-0.293	-0.352	1.38	-13.3% (inactive)	-0.52 (inactive)	6.4e-06 (inactive)	0.00501 (inactive)	inactive	-7.19% (inactive)
CCOc1cccc(-c2nn3c(-c4ccccn4)nnc3s2)c1	649	-3.2% (inactive)	-78% (inactive)	150	0.204	-0.822	0.934	-9.66% (inactive)	-0.427 (inactive)	-4.9e-05 (inactive)	0.00726 (inactive)	inactive	23.8% (inactive)
COc1cccc(/C(O)=C2\C(=O)C(=O)N(c3ccccn3)C2c2ccccc2OC)c1 (stereo unspecified)	512	-5.9% (inactive)	-90.1% (inactive)	126	1.61	0.206	-0.573	12.3% (inactive)	-0.54 (inactive)	-2.1e-05 (inactive)	0.00547 (inactive)	inactive	-14.1% (inactive)
CC(C)CC(=O)Nc1ncnc2c1C(=O)CC(C)(C)C2	635	-9.9% (inactive)	35.4% (inactive)	167	0.463	-0.408	0.517	1.12% (inactive)	-0.413 (inactive)	-5.4e-05 (inactive)	0.00518 (inactive)	inactive	-3.52% (inactive)
